Measurements reported in ChEMBL document CHEMBL1138107, “Novel non-nucleobase inhibitors of Staphylococcus aureus DNA polymerase IIIC” (Bioorg Med Chem Lett, 2006).
Values after ≈ are worked out from the molar mass of the structure shown. Active and inactive are the calls of the source. The rule behind the calls is not given here.

Experiments:
[1] = molecular target: T1, DNA polymerase III PolC-type (Staphylococcus aureus) (UniProt P0C1P9); experiment: Inhibition of DNA polymerase3C from Staphylococcus aureus at 100 uM
T1 sequence (whole entry): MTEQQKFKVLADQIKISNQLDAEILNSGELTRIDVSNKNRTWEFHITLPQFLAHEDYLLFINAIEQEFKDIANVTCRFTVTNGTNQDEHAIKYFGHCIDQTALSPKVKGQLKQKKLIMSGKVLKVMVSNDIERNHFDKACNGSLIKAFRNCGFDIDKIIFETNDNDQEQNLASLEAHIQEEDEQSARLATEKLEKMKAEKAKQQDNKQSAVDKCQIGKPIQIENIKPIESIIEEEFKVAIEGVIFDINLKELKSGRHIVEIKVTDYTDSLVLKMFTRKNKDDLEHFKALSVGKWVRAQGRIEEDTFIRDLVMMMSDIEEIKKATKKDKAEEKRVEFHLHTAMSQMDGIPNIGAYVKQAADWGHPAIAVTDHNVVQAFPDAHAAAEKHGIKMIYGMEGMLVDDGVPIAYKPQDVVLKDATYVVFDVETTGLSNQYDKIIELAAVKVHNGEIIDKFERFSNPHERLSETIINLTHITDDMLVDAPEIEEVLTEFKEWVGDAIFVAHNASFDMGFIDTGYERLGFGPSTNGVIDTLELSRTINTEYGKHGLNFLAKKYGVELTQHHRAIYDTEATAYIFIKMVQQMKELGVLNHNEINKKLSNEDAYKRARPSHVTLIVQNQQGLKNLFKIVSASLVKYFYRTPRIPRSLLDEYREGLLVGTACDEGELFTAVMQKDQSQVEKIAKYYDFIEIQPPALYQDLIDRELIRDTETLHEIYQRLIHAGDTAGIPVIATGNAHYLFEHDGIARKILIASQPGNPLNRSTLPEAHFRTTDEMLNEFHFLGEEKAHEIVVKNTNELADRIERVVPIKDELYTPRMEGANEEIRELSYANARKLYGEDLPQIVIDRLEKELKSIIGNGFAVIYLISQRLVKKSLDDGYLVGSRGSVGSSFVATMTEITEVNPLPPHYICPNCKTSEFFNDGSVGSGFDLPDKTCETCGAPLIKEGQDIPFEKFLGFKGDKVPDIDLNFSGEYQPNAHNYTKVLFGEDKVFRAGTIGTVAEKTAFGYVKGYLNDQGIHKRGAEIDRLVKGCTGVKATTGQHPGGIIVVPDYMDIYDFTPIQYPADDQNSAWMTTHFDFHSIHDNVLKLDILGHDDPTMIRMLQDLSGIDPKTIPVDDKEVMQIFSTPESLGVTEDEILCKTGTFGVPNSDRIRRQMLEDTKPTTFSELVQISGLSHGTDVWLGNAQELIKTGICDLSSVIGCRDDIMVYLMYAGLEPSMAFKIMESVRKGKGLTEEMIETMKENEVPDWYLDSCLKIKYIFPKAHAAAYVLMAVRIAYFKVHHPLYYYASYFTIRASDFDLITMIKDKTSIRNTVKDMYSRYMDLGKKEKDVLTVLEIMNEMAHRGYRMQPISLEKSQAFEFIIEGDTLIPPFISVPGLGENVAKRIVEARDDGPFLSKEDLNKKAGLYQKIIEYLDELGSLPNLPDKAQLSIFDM
How it was run: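 PolC oligonucleotide-primed incorporation of [³H]dTTP was run with 125 ng purified enzyme for 30 min at 37 °C. It was quenched with EDTA, filter-bound on DE81 and counted by liquid scintillation. Compounds were screened in triplicate at 10, 50 and 100.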

Staphylococcus aureus = experiment: Antimicrobial activity against Staphylococcus aureus (RN4220); type: functional; settings: read-out: MIC
HeLa = experiment: Cytotoxicity against HeLa cell line by MTS assay; type: functional, cell-based; settings: Homo sapiens
How it was run: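 HeLa cells (2 × 10⁴/well) in DMEM with 1% bovine growth serum were exposed to compound at 100, 50, 25 and 12.5 for 18 h at 37 °C under 5% CO₂. Viability was read as MTS reduction to formazan, by absorbance at 490 nm.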

Hepatocyte [2] = experiment: Decrease in ATP productions in human hepatocytes at 100 uM; type: functional, cell-based
How it was run: (§1)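 Cryopreserved primary human hepatocytes (1 × 10⁴/well) in Krebs–Henseleit buffer were incubated with compound at 100, 50, 25 and 12.5 for 2 h at 37 °C under 5% CO₂. ATP content was then measured by luminescence after adding luciferin and luciferase.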

[3] = molecular target: T2, DNA polymerase III PolC-type (Staphylococcus aureus, UniProt P0C1P9); experiment: Inhibition of DNA polymerase3C from Staphylococcus aureus
T2 sequence (P0C1P9 whole entry): T1 sequence (whole entry)
How it was run: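 Purified PolC (125 ng) started the reaction with a double-stranded oligonucleotide substrate, dATP, dCTP, low dGTP and [³H]dTTP (1 Ci/mmol) in Tris-HCl pH 7.5 buffer with glycerol, EDTA, DTT, IgG and 8 mM MgCl₂. Incubation was 30 min at 37 °C, stopped with 20 mM EDTA, then spotted on DE81 filters, washed and counted by scintillation. IC50 came from a 12-point, roughly 2-fold serial dilution, run in triplicate.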

Hepatocyte [4] = experiment: Cytotoxicity against human hepatocytes by measure of ATP production at 50 uM; type: functional, cell-based; how it was run: as §1

inhibition [1] [%]	MIC (Staphylococcus aureus) [µg/mL]	IC50 [3] [µM]	SMILES	Activity (HeLa)	Activity (Hepatocyte [2])	Activity (Hepatocyte [4])
90	8 (≈ 28 µM)		C=CCc1c(O)nc(Nc2ccc(C)c(CC)c2)nc1O	Not toxic	Active	
74	8 (≈ 21.2 µM)	4	Oc1nc(Nc2ccc3c(c2)CCC3)nc(O)c1CCCOc1ccccc1	Not toxic		Toxic
75	8 (≈ 22.1 µM)		Oc1nc(Nc2ccc3c(c2)CCC3)nc(O)c1CCCc1ccccc1	Not toxic	Active	
